Experimental findings from ChEMBL document CHEMBL1154865, “Sesquiterpenes and dimeric sesquiterpenoids from Sarcandra glabra” (J Nat Prod, 2010) are described below.

Assay type in all cases: functional, cell-based
The subject of one test is Bel-7402. Briefly: Cytotoxicity against human Bel7402 cells after 72 hrs by SRB assay. In a few lines:
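Cell growth read out by SRB (sulforhodamine B) staining, with pseudolaric acid B as the positive control. BEL-7402 is a human hepatocarcinoma line.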

In another test the test system is HL-60. As to the kind of experiment: Cytotoxicity against human HL60 cells after 72 hrs by MTT assay. Particulars: HL-60, 72 h. A digest of the protocol:
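HL-60 cell line tested by the MTT method, with pseudolaric acid B run alongside as positive control; activity expressed as IC50 in µM.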
In general terms: Formazan colour is commonly taken as a measure of viable cells.

The next test has as its system A549. Briefly: Cytotoxicity against human A549 cells after 72 hrs by SRB assay. Particulars: A549, 72 h. (In general: The SRB assay estimates cell density from bound dye.)

Activity calls are given as the source filed them. The rule behind the calls is not given here.

Consider `C=C1[C@H]2C[C@H]2[C@]2(C)C[C@@H]3OC(=O)C(C)=C3C[C@]12O`, for which the result with Bel-7402 was inactive.

For `C/C=C(\C)C(=O)OC[C@]1(O)[C@H]2C[C@H]2[C@]2(C)[C@@H]3C[C@@]4(O)C5=C(C6=C(C)C(=O)O[C@]6(O)[C@H](O)[C@@]5(C)[C@@H]5C[C@@H]54)[C@@]34OC(=O)C(COC(C)=O)=C4C[C@@H]12`, the outcome in the test with Bel-7402 was inactive.

`C/C=C(\C)C(=O)OC[C@]1(O)[C@H]2C[C@H]2[C@]2(C)[C@@H]3CC4=C5[C@H](/C(=C(\C)C(=O)OC)C(=O)[C@H](O)[C@@]5(C)[C@@H]5C[C@H]45)[C@@]34OC(=O)C(C)=C4C[C@@H]12` [SARCANDROLIDE A]: the results for the IC50 in the test with HL-60 and in the test with A549 were 3.1 µM and 7.2 µM, respectively. In addition, the result in the test with Bel-7402 was inactive.

For the compound `COC(=O)/C(C)=C1\C(=O)[C@H](O)[C@]2(C)C3=C(C[C@@H]4[C@]5(OC(=O)C6=C5C[C@H]5[C@](O)(COC(=O)/C(C)=C/COC(=O)[C@@H](OC(C)=O)CC(=O)OC6)[C@H]6C[C@H]6[C@]45C)[C@H]31)[C@H]1C[C@H]12` [SARCANDROLIDE C], the concentration for half-maximal inhibition (IC50) in the test on HL-60 worked out at 8.5 µM; in the test with A549, 4.7 µM. Moreover, the outcome with Bel-7402 was inactive.

Regarding `COC(=O)C1=CC[C@@]23CC[C@@H]([C@@](C)(/C=C/C=C(\C)C(=O)O)OC2=O)[C@@]3(OC(C)=O)CC1` [PSEUDOLARIC ACID B], the IC50 is 4.2 µM with HL-60; 1.6 µM with A549; 1.3 µM in the test with Bel-7402 (Bel-7402, 72 h).

With `CC1=CC[C@@H](O)[C@]2(C)C[C@@H]3OC(=O)C(C)=C3C[C@@H]12`, the outcome with Bel-7402 was inactive.

For the compound `C/C=C(\C)C(=O)OC[C@]1(O)[C@H]2C[C@H]2[C@]2(C)[C@@H]3C[C@@]4(O)C5=C(/C(=C(\C)C(=O)OC)C(=O)[C@H](O)[C@@]5(C)[C@@H]5C[C@@H]54)[C@@]34OC(=O)C(COC(C)=O)=C4C[C@@H]12`, the result with Bel-7402 was inactive.

`COC(=O)/C(C)=C1\C(=O)[C@H](O)[C@]2(C)C3=C(C[C@@H]4[C@]5(OC(=O)C(CO)=C5C[C@H]5[C@](O)(COC(=O)/C(C)=C/CO)[C@H]6C[C@H]6[C@]45C)[C@H]31)[C@H]1C[C@H]12` [SARCANDROLIDE B]: in the test with HL-60, the IC50 was 8.4 µM. Further, the outcome with Bel-7402 was inactive.

As a reminder, the IC50 is the midpoint of a concentration-inhibition curve. A low value points to greater potency in that assay.
